# This is a sample that favours compounds with a hit; in the whole collection about 2.1% have one here.
# CCR6 antagonist = blocks CCL20-driven beta-arrestin recruitment at human CCR6; P51684; CHO-K1 CCR6 PathHunter beta-arrestin, luminescence, CCL20-stimulated; inhibition, % at 20 µM; actives 0.49% (n = 340,000); AID 493098;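 active = compounds whose inhibition of the agonist-driven luminescence signal at 20 µM reaches about 50%, limit read from the data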;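 also: cells stimulated with CCL20 at 14 nM final; plate controls were DMSO with CCL20 for no effect and DMSO without agonist for full effect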
# HTR2A ag = mouse HTR2A agonism via beta-arrestin recruitment; CHO-K1 mHTR2A beta-arrestin complementation, luminescence; percent of 30 µM serotonin response; P35363; activation, % at 7.6 µM; actives 0.66% (n = 360,000);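 active = activation above a run cutoff, the mean activation of all tested compounds plus 3 SD, cut at about 14% in these data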;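 also: 0% = plate median of compound wells and 100% = 30 µM serotonin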
# CXCR6 block = CXCR6 (human) receptor inhibition. O00574. CHO-K1 PathHunter CXCR6 beta-arrestin, luminescence. inhibition, % at 20 µM. actives 0.36% (n = 360,000); in the data active = inhibition above about 34%, passing the limit was not always enough;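 also: antagonist mode with CXCL16 agonist at 10 nM final; 0% = 10 nM CXCL16 with DMSO and 100% = unstimulated wells without agonist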
# APJ antag = antagonists of human APJ apelin receptor | P35414 | CHO-K1 APJ beta-arrestin complementation, luminescence | inhibition, % at 20 µM | actives 0.32% (n = 330,000) | AID 2521;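 active = inhibition above about 40% at 20 µM, limit read from the data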;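 also: cells challenged with 10 nM apelin-13 agonist together with compound; plate controls were apelin-13 plus DMSO wells for no effect and DMSO wells lacking apelin-13 for full effect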
# Target sequence (P35414 whole entry, looked up): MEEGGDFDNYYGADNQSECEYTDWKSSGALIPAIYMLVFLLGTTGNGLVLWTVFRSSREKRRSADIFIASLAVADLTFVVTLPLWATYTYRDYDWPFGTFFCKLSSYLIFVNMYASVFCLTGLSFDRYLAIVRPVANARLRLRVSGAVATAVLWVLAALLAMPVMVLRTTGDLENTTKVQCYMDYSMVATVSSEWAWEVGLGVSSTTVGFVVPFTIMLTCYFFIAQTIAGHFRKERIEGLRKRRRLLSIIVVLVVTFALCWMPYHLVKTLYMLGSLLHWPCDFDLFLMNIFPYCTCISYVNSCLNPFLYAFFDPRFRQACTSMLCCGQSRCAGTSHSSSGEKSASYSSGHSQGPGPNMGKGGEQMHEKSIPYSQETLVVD
# EBI2 block = antagonists of human EBI2 receptor; P32249; EBI2 beta-arrestin recruitment, luminescence, 7a,25-OHC stimulated; inhibition, % at 5 µM; actives 0.81% (n = 360,000); AID 651636; in the data active = inhibition above about 38%;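 also: enzyme fragment complementation signal reports receptor beta-arrestin coupling in cells; 0% = agonist plus DMSO wells and 100% = wells without agonist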
# APJ ag = activates the human apelin receptor APJ | P35414 | CHO-K1 APJ PathHunter beta-arrestin, luminescence; 0% DMSO wells, 100% apelin | activation, % at 20 µM | actives 0.11% (n = 330,000);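 active = activation more than six SD over the plate average, tested at 20 µM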;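 also: 0% = DMSO alone and 100% = apelin-13 at 10 nM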
#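 Test system: CHO-K1 APJ beta-arrestin complementation cell line | Compound: Single test compound dose, 20 µM final, 1% DMSO | Incubation: Compound 90 min 25 °C, reagent 1 h | Measured by: beta-gal luminescence | Read-out basis: APJ–arrestin association signal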
# MOR ag counter = OPRM1 agonism in mouse HTR2A counterscreen | AID 624380 | actives 5.3% (n = 2,300) | shares compounds with HTR2A ag | U2OS OPRM1 beta-arrestin PathHunter, luminescence; DMSO 0%, DAMGO 9.3 µM 100% | activation, % at 9.3 µM;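 active = mean activation above the mean of DMSO-only wells plus 3 SD, cut at about 0.5% in these data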
# m5-HT2A ag conf = mouse HTR2A agonism confirmed. shares compounds with HTR2A ag. CHO-K1 PathHunter beta-arrestin recruitment, luminescence; DMSO 0%, 30 µM serotonin 100%. AID 624381. activation, % at 7.6 µM. actives 19% (n = 2,300);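 active = mean activation across triplicates above the hit threshold derived in the original primary screen, cut at about 15% in these data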
# * hit, by the source's call; · = not tested or not shown.
SMILES,CCR6 antagonist,HTR2A ag,CXCR6 block,APJ antag,EBI2 block,APJ ag,MOR ag counter,m5-HT2A ag conf
O=C(c1cccc(Cl)c1)N1CCN(S(=O)(=O)c2ccc(Cl)s2)CC1,11,16*,8,2,-2,-2,0,-3
O=C(c1cccc(C(F)(F)F)c1)N1CCN(S(=O)(=O)c2ccc(Cl)s2)CC1,16,-3,-1,22,4,9,·,·
CC(=O)Nc1nn(C)c2nc3cc(C)ccc3cc12,36,-2,-2,-4,-2,3,·,·
Cc1ccc(OCCC(=O)OCC(=O)Nc2ccc(F)cc2)cc1,0,-2,2,-1,-1,-7,·,·
O=S(=O)(c1ccc(Cl)cc1)N1CCN(C2CCN(Cc3ccccc3)CC2)CC1,-1,-3,2,6,2,3,·,·
O=C(NCCc1ccccc1)c1cc2ccccc2oc1=O,17,-2,1,5,-14,-4,·,·
C[C@H]1CN([C@@H](C)CO)C(=O)CCCn2nncc2CO[C@H]1CN(C)S(=O)(=O)c1cccc(F)c1,·,0,0,·,-6,·,·,·
O=C(/C=C/[C@H]1O[C@@H](n2ccc(=O)[nH]c2=O)[C@H](O)[C@@H]1O)NCCN1CCCCC1,·,16*,4,·,-5,·,-1,-3
COc1ccccc1NC(=O)CSc1nnc(-c2ccncc2)n1CC1CCCO1 (stereo unspecified),-8,1,0,-13,1,-1,·,·
Cc1ccccc1C(=O)O/N=C(\c1ccccc1)c1ccccn1,13,23*,-1,13,9,-1,-1,43*
CC1CCN=C(N)S1 (stereo unspecified),0,16*,-5,3,5,-4,0,0
COc1ccc(CNC(=O)N2CCc3nc(Nc4cc(OC)c(OC)c(OC)c4)ncc3C2)cc1,·,0,-5,·,4,·,·,·
Cc1nn(Cc2ccc(F)cc2)c(C)c1NC(=O)c1cnn2c1NC(c1ccccc1)CC2C(F)(F)F (stereo unspecified),-9,5,-14,-15,0,-1,·,·
CNc1cccnc1C=NNC(N)=S,2,15*,-18,·,-6,·,-1,-3
COc1cc2c(cc1OC)[C@@H]1Cc3cc4c(cc3[C@H](C2)N1C)OCO4,11,18*,3,7,-17,5,0,-4
COC1=C/C(=C/c2c(O)c(C#N)c3ccccn23)C=CC1=O,56*,20*,32,33,-11,-4,-1,-7
COC(=O)C1(Cc2cc(-c3ccccc3)no2)CCN(C(=O)OC(C)(C)C)CC1,9,3,1,7,-11,-4,·,·
COc1ccc(-c2noc(CN(C)C(=O)c3ccc4c(c3)OCO4)n2)cc1OC,5,4,3,-14,-4,0,·,·
O=C(NCc1ccccn1)C1CC(=O)N(C2CCCC2)C1 (stereo unspecified),6,20*,-4,9,-8,-4,-1,-4
CCOc1ccccc1C(=O)NCC(=O)NNC(=O)c1cccs1,5,19*,-1,15,1,0,-1,-5
Cc1csc2c(N3CCN(C(=O)Nc4ccccc4)CC3)ncnc12,6,21*,-14,10,-13,-1,0,-1
CSc1cccc(NC(=O)CCc2ccccc2)c1,6,-3,4,-12,1,-3,·,·
O=c1c2ccccc2sn1-c1ccc(S(=O)(=O)N2CCCCC2)cc1,9,3,-4,-30,5,3,·,·
Cc1ccc(S(=O)(=O)Nc2ccccc2C(=O)Nc2nc(-c3ccc(F)cc3)cs2)cc1,3,5,-4,-14,-8,4,·,·
COc1ccc(CCN2CC(C(=O)NCCCn3nc(C)cc3C)CCC2=O)cc1 (stereo unspecified),2,18*,-3,7,6,-1,0,2
SMILES,CCR6 antagonist,HTR2A ag,CXCR6 block,APJ antag,EBI2 block,APJ ag,MOR ag counter,m5-HT2A ag conf
CC(NC(=O)/C=C/c1ccco1)c1nc2ccccc2n1Cc1c(Cl)cccc1Cl (stereo unspecified),7,2,-4,-32,10,1,·,·
O=C(Nc1ccccc1C(F)(F)F)c1cnccn1,-1,19*,-6,6,-7,2,-1,2
CC(NC(=O)Cn1c(=O)oc2cc(S(=O)(=O)N3CCCC3)ccc21)c1ccccc1 (stereo unspecified),4,18*,8,-54,-2,-4,-1,-5
CC(=O)C1=C(O)C(=O)OC1c1ccc(C)cc1 (stereo unspecified),2,-1,-4,2,-8,3,·,·
O=C1c2cccc3cccc(c23)C(=O)N1c1nccs1,-4,1,5,-8,-17,-4,·,·
C(=C\c1ccccc1)/CN1CCN(C(CCc2ccccc2)c2nnnn2-c2ccc3c(c2)OCCO3)CC1 (stereo unspecified),·,-4,8,·,28,·,·,·
Cc1cc2c(cc1C)-n1nnnc1C(N(C)Cc1ccccc1)C(=O)N2 (stereo unspecified),·,0,·,·,-1,·,·,·
COC(=O)C1=CN(Cc2ccc(OC)c(OC)c2)C=C(C(=O)OC)C1c1ccccc1F,-1,17*,3,-10,-12,4,-1,3
O=C(c1ccc2c(c1)OCO2)N1CCN(S(=O)(=O)c2ccccc2)CC1,-2,6,-15,-39,3,-2,·,·
CCCn1nc(C(=O)Nc2nc(-c3ccccn3)cs2)c2ccccc2c1=O,32,23*,25,-1,-30,-4,0,-5
Cc1cnc(NC(=O)C2(c3ccccc3)CC2)s1,15,21*,-10,·,0,·,0,-5
CCOC(=O)c1ccc(NC(=O)CSCC(=O)OCC(=O)c2ccccc2)cc1,-11,15*,4,1,13,-2,0,-3
CN(C(=O)/C=C/c1ccccc1)C1CCCCC1,12,-2,7,16,21,-3,·,·
Cc1ccc(CN2CCN(c3ncccn3)CC2)o1,-8,30*,-3,0,-7,-3,-1,60*
CCc1ccc(C(=O)C(C)OC(=O)Cn2cnc3c2c(=O)n(C)c(=O)n3C)cc1 (stereo unspecified),2,17*,6,-9,8,-3,-1,-2
O=C(Nc1cccnc1)c1cc(-c2ccco2)on1,-10,20*,-6,-12,-7,-4,-1,-2
